Activity calls are given as the source filed them. No cut-off for these calls is given here.
Legend:
ELAV-like protein 1 [1] = molecular target: T1, ELAV-like protein 1 (Homo sapiens, UniProt Q15717); experiment: Binding affinity to human full length recombinant His-tagged HuR expressed in Escherichia coli […] assessed as inhibition of interaction with single-strand Bi-AU RNA probe by AlphaScreen assay
ELAV-like protein 1 [2] = molecular target: T1, ELAV-like protein 1; experiment: Binding affinity to human full length recombinant HuR expressed in Escherichia coli […] assessed as inhibition of interaction with 5'-DY681-labeled AU-rich RNA probe at 5 uM after 30 mins by REMSA
In short: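 Non-denaturing, non-cross-linked REMSA: full-length recombinant His-tagged HuR (E. coli-expressed) in at least 10-fold excess incubated 30 min with 75 fmol 5′-DY681-labeled AU-rich RNA probe plus DMSO or compound at 5 μM; reduction of shifted probe band scored qualitatively.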

MCF7 [3] = experiment: Cytotoxicity against human MCF7 cells assessed as decrease in cell viability after 72 hrs by OZBlue assay; details: MCF7, 72 h
MDA-MB-231 [4] = experiment: Cytotoxicity against human MDA-MB-231 cells assessed as decrease in cell viability after 72 hrs by OZBlue assay; details: MDA-MB-231, 72 h
ELAV-like protein 1 [5] = molecular target: T1, ELAV-like protein 1; experiment: Change in HuR localization from nucleus to cytoplasm in human MCF7 cells at 1 uM after 3 hrs by DAPI staining-based immunofluorescence method; assay type: cell-based
In short: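 MCF7 cells, 8.000/well, treated 3 h alongside DMSO control, then fixed in 3.7% PFA for 15 min at RT. Permeabilised 10 min (200 mM sucrose, 0.2% Triton X-100) and blocked 15 min in 2% BSA. Stained with anti-HuR (1:250), Alexa 594 secondary (1:500) and DAPI (1.5 μg/mL). Imaged at 40×, 13 fields/well. Read-out: nuclear/cytoplasmic HuR ratio, mean of single cells per well.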

PANC-1 [6] = experiment: Cytotoxicity against human PANC1 cells assessed as decrease in cell viability after 72 hrs by OZBlue assay; details: PANC-1, 72 h
MCF7 [7] = experiment: Downregulation of RPLP0 mRNA expression in human MCF7 cells at 5 uM after 6 hrs by qRT-PCR method; assay type: functional, cell-based
In short: (§1)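 MCF7 cells treated with 5 μM compound or DMSO for 6 h. Total RNA extracted, transcript levels measured by qRT-PCR and normalized to RNA18s. Biological triplicate, mean ± SD, t test versus control.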

[8] = Binding affinity to 5'-DY681-labeled AU-rich RNA probe (unknown origin) at 5 uM after 30 mins by REMSA
In short: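 Non-denaturing, non-cross-linked gel-shift assay: 75 fmol of 5′-DY681-labeled AU-rich RNA probe incubated 30 min with compound at 5 μM, with DMSO as control. The probe was read by its fluorescent label to detect a shift or loss of the free RNA band.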

[9] = Binding affinity to TNF AU-rich elements (unknown origin) at 10 uM by CD spectroscopic method
In short: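 Circular dichroism of TNF-ARE RNA (10 μM final) with compound (10 μM) in 10 mM sodium phosphate, pH 7.3. Spectra were recorded at 240–350 nm and 100 nm/min. The spectrum of compound alone (10 μM) in the same buffer was subtracted, and Δε was plotted to judge any change in RNA conformation.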

MDA-MB-231 [10] = experiment: Antimigratory activity in human MDA-MB-231 cells at 5 to 20 uM after 24 to 48 hrs by scratch assay; assay type: functional, cell-based
In short: (§2)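 Scratch assay: monolayers in DMEM with 10% FBS wounded with a pipette tip, then treated with DMSO or compound; the same field imaged at 0, 24 and 48 h at 5× magnification and residual open wound area measured. Student t test.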

MCF7 [11] = experiment: Downregulation of HPRT1 mRNA expression in human MCF7 cells at 5 uM after 6 hrs by qRT-PCR method; assay type: functional, cell-based; in short: as §1
PANC-1 [12] = experiment: Antimigratory activity in human PANC1 cells at 5 to 20 uM after 24 to 48 hrs by scratch assay; assay type: functional, cell-based; in short: as §2

T1 sequence (Q15717 whole entry): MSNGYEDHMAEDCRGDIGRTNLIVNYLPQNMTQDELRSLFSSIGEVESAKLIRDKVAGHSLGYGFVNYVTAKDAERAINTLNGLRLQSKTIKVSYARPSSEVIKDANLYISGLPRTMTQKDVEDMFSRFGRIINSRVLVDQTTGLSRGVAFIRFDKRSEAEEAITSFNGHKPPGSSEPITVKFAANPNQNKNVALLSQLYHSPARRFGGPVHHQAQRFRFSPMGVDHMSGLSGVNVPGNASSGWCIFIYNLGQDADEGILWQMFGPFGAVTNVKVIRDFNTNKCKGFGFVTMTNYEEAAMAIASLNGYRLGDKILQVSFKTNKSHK

O=C1C(=O)c2c(-c3ccccc3)cn(S(=O)(=O)c3ccccc3)c2C2=C1C1C=CC2CC1 (stereo unspecified)
Ki (ELAV-like protein 1 [1]): > 0.3 µM

CN(C)c1ccc(-c2cn(S(=O)(=O)c3ccccc3)c3c2C(=O)C(=O)C=C3)cc1
Ki (ELAV-like protein 1 [1]): > 0.1 µM

O=C1C=Cc2c(c(-c3ccccc3)cn2S(=O)(=O)c2cccc([N+](=O)[O-])c2)C1=O
Ki (ELAV-like protein 1 [1]): > 0.1 µM

COc1cccc(-c2cn(S(=O)(=O)c3ccccc3)c3c2C(=O)C(=O)C=C3)c1
Ki (ELAV-like protein 1 [1]): > 0.2 µM

O=C1C=Cc2c(c(-c3ccccc3)cn2S(=O)(=O)c2ccc([N+](=O)[O-])cc2)C1=O
inhibition (ELAV-like protein 1 [2]): Active

CC1=CC(=O)C(=O)c2c(-c3ccccc3)cn(S(=O)(=O)c3ccccc3)c21
Ki (ELAV-like protein 1 [1]): > 0.2 µM

O=C1C=Cc2c(c(-c3ccccc3)cn2S(=O)(=O)c2cccc(F)c2)C1=O
Ki (ELAV-like protein 1 [1]): > 0.1 µM

O=C1C=C(c2ccc([N+](=O)[O-])cc2)c2c(c(-c3ccccc3)cn2S(=O)(=O)c2ccccc2)C1=O
Ki (ELAV-like protein 1 [1]): > 0.1 µM

O=C1C=C(c2ccccc2)c2c(c(-c3ccccc3)cn2S(=O)(=O)c2ccccc2)C1=O
Ki (ELAV-like protein 1 [1]): > 0.1 µM

Cc1cccc2c3c(ccc12)C1=C(C(=O)C3=O)[C@@H](C)CO1 [DIHYDROTANSHINONE I]
IC50 (MCF7 [3]): 3.73 µM
IC50 (MDA-MB-231 [4]): 8.99 µM
Activity (ELAV-like protein 1 [5]): inactive
Ki (ELAV-like protein 1 [1]): 0.05 µM
IC50 (PANC-1 [6]): 2.91 µM

O=C1C=Cc2c(c(-c3ccccc3)cn2S(=O)(=O)c2ccccc2)C1=O
IC50 (MCF7 [3]): 32.7 µM
IC50 (MDA-MB-231 [4]): 24.2 µM
Activity (MCF7 [7]): inactive
Activity [8]: inactive
IC50 (PANC-1 [6]): 26.5 µM
Activity [9]: inactive
Activity (MDA-MB-231 [10]): Active
Activity (MCF7 [11]): inactive
Activity (PANC-1 [12]): Active

O=C(O)Cc1ccc(SC2=CC(=O)C(=O)c3c(-c4ccccc4)cn(S(=O)(=O)c4ccccc4)c32)cc1
inhibition (ELAV-like protein 1 [2]): Active

Cc1ccccc1-c1cn(S(=O)(=O)c2ccccc2)c2c1C(=O)C(=O)C=C2
IC50 (MCF7 [3]): 58.5 µM
inhibition (ELAV-like protein 1 [2]): Active
IC50 (MDA-MB-231 [4]): 47.2 µM
IC50 (PANC-1 [6]): 25.9 µM

O=C1C=C(Sc2ccccc2)c2c(c(-c3ccccc3)cn2S(=O)(=O)c2ccccc2)C1=O
IC50 (MCF7 [3]): 28.7 µM
inhibition (ELAV-like protein 1 [2]): Active
IC50 (MDA-MB-231 [4]): 23.8 µM
IC50 (PANC-1 [6]): 24.9 µM

COc1ccc(-c2cn(S(=O)(=O)c3ccccc3)c3c2C(=O)C(=O)C=C3)cc1
Ki (ELAV-like protein 1 [1]): > 0.2 µM

COc1ccc(SC2=CC(=O)C(=O)c3c(-c4ccccc4)cn(S(=O)(=O)c4ccccc4)c32)cc1
IC50 (MCF7 [3]): 23.5 µM
IC50 (MDA-MB-231 [4]): 14.3 µM
IC50 (PANC-1 [6]): 13.6 µM

— ChEMBL document CHEMBL4052824, “Interfering with HuR-RNA Interaction: Design, Synthesis and Biological Characterization of Tanshinone Mimics as Novel, Effective HuR Inhibitors” (J Med Chem, 2018)
